The nature of data set [1]: melting temperature; fluorescence melt of hairpins on a sequencing array, two-state fit, raised by 9.35 °C to match UV melts. The conditions noted are these: sodium 0.088 M. In a few lines:
(§1)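 Hairpins were imaged by Cy3 fluorescence on a sequenced MiSeq flow cell with annealed Cy3 and quencher oligos, in 50 mM Na-HEPES pH 8.0, 25 mM NaCl, in 2.5 °C steps up to 60 °C. Bootstrapped two-state fits of normalised signals gave melting temperature and folding enthalpy. Four replicates were combined by inverse variance, and fitted temperatures were raised by 9.35 °C to match UV melts.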

Data set [2] is described as follows: folding enthalpy; higher = less favourable; fluorescence melt of hairpins on a sequencing array, two-state fit. The conditions noted are these: sodium 0.088 M. In a few lines:
as §1

Take CGTATACGGAAACGTACG (((..(((....)))))): the Tm in data set [1] was determined as 33 °C. The folding enthalpy in data set [2] was -27.7 kcal/mol.

In the case of GACAGGGGAAACCCTGCC (.(((((....))))).), the Tm in data set [1] is 46.4 °C. Moreover, the folding enthalpy in data set [2] was -13.8 kcal/mol.

Regarding GTCCGACGAAAGTCCGAC (((.(((....))).))), the Tm in data set [1] amounted to 44 °C. Moreover, the folding enthalpy in data set [2] is -27.5 kcal/mol.

On to GGGGTGGCGAAAGCCCCC (((..(((....)))))), for which the Tm in data set [1] was 62.9 °C. In data set [2], the folding enthalpy is -14.2 kcal/mol.

As for GCAGTCGCGAAAGCGTGC (((..(((....)))))), the Tm in data set [1] amounted to 46.1 °C. Besides, the folding enthalpy in data set [2] is -14.2 kcal/mol.

As to GGTCGGGGAAACCTGACC ((((.((....)).)))), the Tm in data set [1] was found to be 57.2 °C. Further, the folding enthalpy in data set [2] was -37.5 kcal/mol.

On to GATCACACCCGTGATC ((((((....)))))), for which the Tm in data set [1] was determined as 57.8 °C. The folding enthalpy in data set [2] is -35.2 kcal/mol.

Take GTTATCACGAAAGTGAAC (((..(((....)))))): the Tm in data set [1] is 28.5 °C. In addition, the folding enthalpy in data set [2] is -10.2 kcal/mol.

With GGGTTGGAAACAACCC ((((((....)))))), the Tm in data set [1] was determined as 64.7 °C. In addition, the folding enthalpy in data set [2] was -38.2 kcal/mol.

In the case of GATCTCCTCTGAGATC ((((((....)))))), the Tm in data set [1] stood at 51.8 °C. Also, the folding enthalpy in data set [2] is -31.3 kcal/mol.

Consider GCCGAGCGAAAGCTCTGC ((.((((....)))).)), for which the Tm in data set [1] was found to be 58.7 °C. In addition, the folding enthalpy in data set [2] was -28.5 kcal/mol.

GATCATGGCATGATC ((((((...)))))): the Tm in data set [1] was 51.3 °C. Besides, the folding enthalpy in data set [2] is -44 kcal/mol.

GGCAACTCGAAAGAGGCC (((..(((....)))))): the Tm in data set [1] is 48.8 °C. The folding enthalpy in data set [2] was -22.7 kcal/mol.

On to GATCCAGTTCTGGATC ((((((....)))))), for which, in data set [1], the Tm worked out at 55.5 °C. Further, in data set [2], the folding enthalpy was -39.6 kcal/mol.

Consider GCAATGCGAAAGCTTAGC ((.(.((....)).).)), for which the Tm in data set [1] is 36.4 °C. Moreover, the folding enthalpy in data set [2] was -15.9 kcal/mol.

GTGGTTCGAAAGAAACAC (((.(((....))).))): the Tm in data set [1] worked out at 55.8 °C. Also, in data set [2], the folding enthalpy was -48.8 kcal/mol.

As for GCGCGGCGAAAGCTGAGC ((.(.((....)).).)), the Tm in data set [1] came out at 63.2 °C. In addition, the folding enthalpy in data set [2] is -31.1 kcal/mol.

In the case of GCTCCGCGAAAGCCGGGC ((.(.((....)).).)), the Tm in data set [1] came out at 50 °C. For the same sequence, the folding enthalpy in data set [2] is -16.4 kcal/mol.

With GATCCCAGGTGGGATC ((((((....)))))), the Tm in data set [1] stood at 60.1 °C. Also, the folding enthalpy in data set [2] is -37 kcal/mol.

On to GTCTAACGAAAGTTTGAC (((.(((....))).))), for which the Tm in data set [1] was determined as 47.6 °C. In addition, the folding enthalpy in data set [2] is -36.7 kcal/mol.

As to GATCAGCTTACTGATC ((((((....)))))), in data set [1], the Tm stood at 51.3 °C. The folding enthalpy in data set [2] is -34 kcal/mol.

For GATCGGGATCCCGATC ((((((....)))))), the Tm in data set [1] was determined as 59.5 °C. For the same sequence, in data set [2], the folding enthalpy was -50.5 kcal/mol.

In the case of GTCGTTGAAAAACGAC ((((((....)))))), the Tm in data set [1] was found to be 61.6 °C. In addition, the folding enthalpy in data set [2] was -35.2 kcal/mol.

On to GTGTTTCGAAAGAACCAC (((.(((....))).))), for which the Tm in data set [1] was determined as 43 °C. Moreover, the folding enthalpy in data set [2] is -30.7 kcal/mol.

As for TTGGTGAAAACCAA (((((....))))), in data set [1], the Tm is 44.8 °C. Further, the folding enthalpy in data set [2] was -15.8 kcal/mol.

Take GATCCCGGAAACAGGATC (((((.(....).))))): the Tm in data set [1] amounted to 38.8 °C. For the same sequence, the folding enthalpy in data set [2] was -28.8 kcal/mol.

As for GATCCAGCGTTGGATC ((((((....)))))), the Tm in data set [1] amounted to 49.6 °C. Besides, in data set [2], the folding enthalpy was -44.2 kcal/mol.

Turning to GCGAGACCGAAAGGTCGC (((..(((....)))))), the Tm in data set [1] amounted to 59.1 °C. For the same sequence, the folding enthalpy in data set [2] is -10.3 kcal/mol.

With GCGTTGCGAAAGCAGTGC ((..(((....)))..)), the Tm in data set [1] is 51.6 °C. Besides, in data set [2], the folding enthalpy was -17.8 kcal/mol.

Consider GGCACTGGAAACAGTGTC (.(((((....))))).), for which the Tm in data set [1] stood at 54.1 °C. In data set [2], the folding enthalpy was -37.8 kcal/mol.

Turning to GGTTGCGAAAGCATACC ((((((....))).))), in data set [1], the Tm is 51.8 °C. In addition, the folding enthalpy in data set [2] is -28.7 kcal/mol.

For the sequence GCTCGGCGAAAGCCACGC ((..(((....)))..)), the Tm in data set [1] worked out at 43.3 °C. For the same sequence, the folding enthalpy in data set [2] was -11.5 kcal/mol.

GAATCTCCGAAAGGATTC (((..(((....)))))): the Tm in data set [1] was 28.7 °C. In addition, the folding enthalpy in data set [2] was -13.5 kcal/mol.

For the sequence GTGAGTGGAAACACCCAC (((.(((....))).))), the Tm in data set [1] came out at 43.2 °C. In addition, the folding enthalpy in data set [2] is -31.4 kcal/mol.

As to GGTAGCGAAAGCTTGACC ((((((....)))..))), in data set [1], the Tm was 35.7 °C. For the same sequence, the folding enthalpy in data set [2] was -13.9 kcal/mol.

With GCGAATGGTCGC ((((....)))), the Tm in data set [1] came to 47.8 °C. In addition, the folding enthalpy in data set [2] was -10.4 kcal/mol.

Regarding GCTTCCGAAAGGAATAGC ((((((....)))..))), the Tm in data set [1] is 44 °C. In data set [2], the folding enthalpy was -17.8 kcal/mol.

Source of the values: the array DNA melting data of Ke et al. (doi:10.1101/2024.01.08.574731).
